Experimental data pooled from the literature.
Protocols differ between the studies behind these lines.

SMILES | tested on | assay | test system | setting | endpoint | result
CC(C)C[C@H](NC(=O)[C@H](Cc1ccccc1)NC(=O)c1cnccn1)B(O)O | RERF-LC-MS | cell growth or viability, ATP luminescence | – | – | IC50 | 20 nM
Cc1cc(C)cc(COc2cc3c(cc2OCc2cc(C)cc(C)c2)[C@H]2C[C@](O)(Cc4cn(CCc5ccc(N)cc5)nn4)C[C@H](C)N2CC3)c1 | ASPC1 | cell growth or viability, MTT | – | – | IC50 | 568 nM
COc1ccc([S+]([O-])c2ccccc2)c(OC)c1OC (stereo not shown) | – | tubulin polymerisation, inhibitor, absorbance | – | pH 6.6 | IC50 | > 40000 nM
Cc1cc(C)cc(COc2cc3c(cc2OCc2cc(C)cc(C)c2)C2CC(O)(Cc4cn(CCCCCCOc5ccc6c(c5)C(=O)N(C5CCC(=O)NC5=O)C6=O)nn4)CC(C)N2CC3)c1 (stereo not shown) | ASPC1 | cell growth or viability, MTT | – | – | IC50 | 890 nM
COc1cc(Nc2nccc(-c3cnn4nc(OC)ccc34)n2)cc(C(F)(F)F)c1 | HEC-1-A | cell growth or viability, ATP luminescence | – | – | IC50 | 1000 nM
C[C@@H](Oc1cc(-c2cnn(C3CCNCC3)c2)cnc1N)c1c(Cl)ccc(F)c1Cl | KARPAS-299 | cell growth or viability, MTT | – | 0.2 µg/mL, 72 h | inhibition | 75.5%
C=CS(=O)(=O)Nc1ccc(Cn2cc(C[C@@]3(O)C[C@@H]4c5cc(OCc6cc(C)cc(C)c6)c(OCc6cc(C)cc(C)c6)cc5CCN4[C@@H](C)C3)nn2)cc1 | ASPC1 | cell growth or viability, MTT | – | – | IC50 | 823 nM
COc1ccc([S+]([O-])c2ccc(C)cc2)c(OC)c1OC (stereo not shown) | – | tubulin polymerisation, inhibitor, absorbance | – | pH 6.6 | IC50 | > 40000 nM
Cc1cc(Nc2ncc(Cl)c(Nc3ccccc3S(=O)(=O)C(C)C)n2)c(OC(C)C)cc1C1CCNCC1 | KARPAS-299 | cell growth or viability, MTT | – | 0.02058 µg/mL, 72 h | inhibition | 22.4%
O=C(O)c1nc2ccccc2c(=O)n1Cc1cn(-c2ccccc2)nn1 | Nakaseomyces glabratus | microbial growth, broth dilution | ATCC90030 | 24 h | IC50 | 566 µg/mL
COc1ccc(Sc2ccc(OC)c(OC)c2OC)cc1 | – | tubulin polymerisation, inhibitor, absorbance | – | pH 6.6 | IC50 | 16000 nM
C=CS(=O)(=O)Nc1ccc(CCn2cc(C[C@@]3(O)C[C@@H]4c5cc(OCc6cc(C)cc(C)c6)c(OCc6cc(C)cc(C)c6)cc5CCN4[C@@H](C)C3)nn2)cc1 | ASPC1 | cell growth or viability, MTT | – | – | IC50 | 1880 nM
O=C(O)c1nc2ccccc2c(=O)n1Cc1cn(-c2ccccc2F)nn1 | Nakaseomyces glabratus | microbial growth, broth dilution | ATCC90030 | 24 h | IC50 | 174 µg/mL
